{"source": "ChEMBL document CHEMBL1125724", "about": "“Potential anti-AIDS agents. Synthesis and antiviral activity of naphthalenesulfonic acid derivatives against HIV-1 and HIV-2” (1991)", "key": {"[1]": {"tested_on": "MT4", "assay": "Compound was evaluated for inhibitory effect against MT-4 cells of HIV-2 at a concentration of 0.8(1.3) ug/mL (uM).", "type": "functional, Homo sapiens", "in_short": "(§1)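 HIV-2 (ROD strain) infected MT-4 cells at multiplicity of infection 0.02, incubated with a range of compound concentrations for 4 days. Viable cells counted by MTT method. Per-concentration inhibition of virus-induced cytopathogenicity; values are means of two separate experiments.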"}, "[2]": {"tested_on": "MT4", "assay": "Compound was evaluated for inhibitory effect against MT-4 cells of HIV-2 at a concentration of 100(167) ug/mL (uM).", "type": "functional, Homo sapiens", "in_short": "as §1"}, "[3]": {"tested_on": "MT4", "assay": "Cell viability at a concentration of 0.8(1.3) ug/mL (uM).", "type": "functional, Homo sapiens"}, "[4]": {"tested_on": "MT4", "assay": "Compound was evaluated for inhibitory effect against MT-4 cells of HIV-2 at a concentration of 4(6.7) ug/mL (uM).", "type": "functional, Homo sapiens", "in_short": "as §1"}, "[5]": {"tested_on": "MT4", "assay": "Cell viability at a concentration of 20(33.4) ug/mL (uM).", "type": "functional, Homo sapiens"}, "[6]": {"biological_target": "Human immunodeficiency virus type 1 reverse transcriptase (Human immunodeficiency virus 1) (UniProt Q72547)", "conditions": "33.4 uM"}, "[7]": {"tested_on": "MT4", "assay": "Compound was evaluated for inhibitory effect against MT-4 cells of HIV-2 at a concentration of 20(33.4) ug/mL (uM).", "type": "functional, Homo sapiens", "in_short": "as §1"}, "[8]": {"biological_target": "Human immunodeficiency virus type 1 reverse transcriptase (Human immunodeficiency virus 1) (UniProt Q72547)", "conditions": "6.7 uM"}, "[9]": {"tested_on": "MT4", "assay": "Compound tested for its inhibition of HIV-1 induced cytopathogenicity in MT-4 cells.", "type": "functional", "conditions": "Homo sapiens, read-out: ED50 (the source's name)", "in_short": "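MT-4 cells infected with HIV-1 (HTLV-III_B) at MOI 0.02 and incubated 4 days with a range of compound concentrations. Viable cells were counted by MTT. ED50 is the 50% antiviral dose from inhibition of virus-induced cytopathogenicity, given as the mean of two separate experiments.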"}, "[10]": {"tested_on": "MT4", "assay": "Compound was evaluated for inhibitory effect against MT-4 cells of HIV-1 at a concentration of 100(167) ug/mL (uM).", "type": "functional, Homo sapiens", "in_short": "(§2)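 HIV-1 (HTLV-III_B) infected MT-4 cells at multiplicity of infection 0.02, incubated with a range of compound concentrations for 4 days. Viable cells counted by MTT method. Per-concentration inhibition of virus-induced cytopathogenicity; values are means of two separate experiments.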"}, "[11]": {"biological_target": "Human immunodeficiency virus type 1 reverse transcriptase (Human immunodeficiency virus 1) (UniProt Q72547)"}, "[12]": {"tested_on": "MT4", "assay": "Compound tested for its inhibition of HIV-2 induced cytopathogenicity in MT-4 cells.", "type": "functional", "conditions": "Homo sapiens, read-out: ED50 (the source's name)", "in_short": "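MT-4 cells infected with HIV-2 (ROD) at MOI 0.02 and incubated 4 days with a range of compound concentrations. Viable cells were counted by MTT. ED50 is the dose giving 50% inhibition of virus-induced cytopathogenicity, given as the mean of two separate experiments.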"}, "[13]": {"tested_on": "MT4", "assay": "Compound was evaluated for inhibitory effect against MT-4 cells of HIV-1 at a concentration of 0.8(1.3) ug/mL (uM).", "type": "functional, Homo sapiens", "in_short": "as §2"}, "[14]": {"tested_on": "MT4", "assay": "Cell viability at a concentration of 4(6.7) ug/mL (uM).", "type": "functional, Homo sapiens"}, "[15]": {"tested_on": "MT4", "assay": "Cell viability at a concentration of 100(167) ug/mL (uM).", "type": "functional, Homo sapiens"}, "[16]": {"tested_on": "MT4", "assay": "Compound was evaluated for inhibitory effect against MT-4 cells of HIV-1 at a concentration of 20(33.4) ug/mL (uM).", "type": "functional, Homo sapiens", "in_short": "as §2"}, "[17]": {"tested_on": "MT4", "assay": "Compound tested for its ability to reduce viability of mock-infected MT-4 cells.", "type": "functional", "conditions": "Homo sapiens, read-out: CD50 (the source's name)", "in_short": "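Mock-infected MT-4 cells were incubated 4 days with a range of compound concentrations, and viability was read by MTT. CD50 is the 50% cytotoxic dose from reduced viability, given as the mean of two separate experiments.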"}, "[18]": {"tested_on": "MT4", "assay": "Compound was evaluated for inhibitory effect against MT-4 cells of HIV-1 at a concentration of 4(6.7) ug/mL (uM).", "type": "functional, Homo sapiens", "in_short": "as §2"}, "[19]": {"tested_on": "MT4", "assay": "Cell viability at a concentration of 20(20.2) ug/mL (uM).", "type": "functional, Homo sapiens"}, "[20]": {"tested_on": "MT4", "assay": "Compound was evaluated for inhibitory effect against MT-4 cells of HIV-2 at a concentration of 0.8(0.8) ug/mL (uM).", "type": "functional, Homo sapiens", "in_short": "as §1"}, "[21]": {"tested_on": "MT4", "assay": "Compound was evaluated for inhibitory effect against MT-4 cells of HIV-1 at a concentration of 4(4) ug/mL (uM).", "type": "functional, Homo sapiens", "in_short": "as §2"}, "[22]": {"tested_on": "MT4", "assay": "Compound was evaluated for inhibitory effect against MT-4 cells of HIV-1 at a concentration of 20(20.2) ug/mL (uM).", "type": "functional, Homo sapiens", "in_short": "as §2"}, "[23]": {"biological_target": "Human immunodeficiency virus type 1 protease (Human immunodeficiency virus 1) (UniProt Q72874)", "assay": "Compound tested for % inhibition of giant cell formation at a concentration of 101 uM", "in_short": "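MOLT-4 cells were co-cultured 24 h with an equal number of HUT-78/HTLV-III_B cells in the presence of compound. Giant (syncytial) cells were counted microscopically and inhibition of giant cell formation was scored.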"}, "[24]": {"biological_target": "Human immunodeficiency virus type 1 reverse transcriptase (Human immunodeficiency virus 1) (UniProt Q72547)", "assay": "Compound tested for % inhibition of cell-free HIV-1 Reverse Transcriptase at a concentration of 505 uM", "in_short": "(§3)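 HIV-1 RT came from disrupted, partially purified, concentrated virions. Reaction ran 30 min at 37 °C in 50 mM Tris-HCl pH 8.4 with 2 mM DTT, 100 mM KCl, 10 mM MgCl2, 0.1% Triton X-100, [methyl-3H]dTTP (1 µCi, 30 Ci/mmol), poly(rA)·oligo(dT) template and compound. It was stopped with 5% TCA, and precipitate was filter-collected and scintillation-counted. Variation was at most 10%.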"}, "[25]": {"tested_on": "MT4", "assay": "Compound was evaluated for inhibitory effect against MT-4 cells of HIV-2 at a concentration of 100(101) ug/mL (uM).", "type": "functional, Homo sapiens", "in_short": "as §1"}, "[26]": {"biological_target": "Human immunodeficiency virus type 1 reverse transcriptase (Human immunodeficiency virus 1) (UniProt Q72547)", "assay": "Inhibitory dose at a concentration 505 uM cell-free HIV-1 Reverse Transcriptase", "in_short": "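HIV-1 RT from disrupted, partially purified and concentrated virions. 37 °C for 30 min in 50 mM Tris-HCl pH 8.4, 2 mM DTT, 100 mM KCl, 10 mM MgCl₂, 0.1% Triton X-100, 1 µCi [methyl-³H]dTTP, 0.01 unit poly(rA)·oligo(dT). Stopped with 5% TCA; precipitate collected on glass-fiber filters and counted by scintillation. Means of two experiments; variation ≤10%.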"}, "[27]": {"tested_on": "MT4", "assay": "Cell viability at a concentration of 0.8(0.8) ug/mL (uM).", "type": "functional, Homo sapiens"}, "[28]": {"tested_on": "MT4", "assay": "Compound was evaluated for inhibitory effect against MT-4 cells of HIV-2 at a concentration of 4(4) ug/mL (uM).", "type": "functional, Homo sapiens", "in_short": "as §1"}, "[29]": {"tested_on": "MT4", "assay": "Cell viability at a concentration of 100(1.1) ug/mL (uM).", "type": "functional, Homo sapiens"}, "[30]": {"tested_on": "MT4", "assay": "Compound was evaluated for inhibitory effect against MT-4 cells of HIV-2 at a concentration of 20(20.2) ug/mL (uM).", "type": "functional, Homo sapiens", "in_short": "as §1"}, "[31]": {"tested_on": "MT4", "assay": "Compound was evaluated for inhibitory effect against MT-4 cells of HIV-1 at a concentration of 0.8(0.8) ug/mL (uM).", "type": "functional, Homo sapiens", "in_short": "as §2"}, "[32]": {"tested_on": "MT4", "assay": "Compound was evaluated for inhibitory effect against MT-4 cells of HIV-1 at a concentration of 100(101) ug/mL (uM).", "type": "functional, Homo sapiens", "in_short": "as §2"}, "[33]": {"biological_target": "Human immunodeficiency virus type 1 reverse transcriptase (Human immunodeficiency virus 1) (UniProt Q72547)", "assay": "Compound tested for % inhibition of cell-free HIV-1 Reverse Transcriptase at a concentration of 4 uM", "in_short": "as §3"}, "[34]": {"biological_target": "Human immunodeficiency virus type 1 reverse transcriptase (Human immunodeficiency virus 1) (UniProt Q72547)", "assay": "Compound tested for % inhibition of cell-free HIV-1 Reverse Transcriptase at a concentration of 20.2 uM.", "in_short": "as §3"}, "[35]": {"tested_on": "MT4", "assay": "Cell viability at a concentration of 4(4) ug/mL (uM).", "type": "functional, Homo sapiens"}}, "data": [{"smiles": "CCCCCCCCCCCCCCCC(=O)Nc1cc(S(=O)(=O)O)cc2cc(S(=O)(=O)O)cc(O)c12", "values": [{"measurement": "Inhibition", "setting": "[1]", "value": 6, "unit": "%"}, {"measurement": "Inhibition", "setting": "[2]", "value": 100, "unit": "%"}, {"measurement": "Cell viability", "setting": "[3]", "value": 0}, {"measurement": "Inhibition", "setting": "[4]", "value": 3, "unit": "%"}, {"measurement": "Cell viability", "setting": "[5]", "value": 1}, {"measurement": "inhibition", "setting": "[6]", "value": 4, "unit": "%"}, {"measurement": "Inhibition", "setting": "[7]", "value": 12, "unit": "%"}, {"measurement": "inhibition", "setting": "[8]", "value": 9, "unit": "%"}, {"measurement": "EC50", "setting": "[9]", "value": 42, "unit": "µg/mL"}, {"measurement": "Inhibition", "setting": "[10]", "value": 100, "unit": "%"}, {"measurement": "ID50", "setting": "[11]", "value": 50, "unit": "µg/mL"}, {"measurement": "EC50", "setting": "[12]", "value": 40, "unit": "µg/mL"}, {"measurement": "Inhibition", "setting": "[13]", "value": 5, "unit": "%"}, {"measurement": "Cell viability", "setting": "[14]", "value": 0}, {"measurement": "Cell viability", "setting": "[15]", "value": 0}, {"measurement": "Inhibition", "setting": "[16]", "value": 7, "unit": "%"}, {"measurement": "CC50", "setting": "[17]", "value": "> 100", "unit": "µg/mL"}, {"measurement": "Inhibition", "setting": "[18]", "value": 0, "unit": "%"}]}, {"smiles": "O=S(=O)([O-])c1cc(NS(=O)(=O)c2ccc(-c3ccc(S(=O)(=O)Nc4cc(S(=O)(=O)[O-])c5cccc(S(=O)(=O)[O-])c5c4)cc3)cc2)cc2c(S(=O)(=O)[O-])cccc12.[Na+].[Na+].[Na+].[Na+]", "values": [{"measurement": "Cell viability", "setting": "[19]", "value": 0}, {"measurement": "Inhibition", "setting": "[20]", "value": 0, "unit": "%"}, {"measurement": "Inhibition", "setting": "[21]", "value": 1, "unit": "%"}, {"measurement": "Inhibition", "setting": "[22]", "value": 8, "unit": "%"}, {"measurement": "inhibition", "setting": "[23]", "value": 100, "unit": "%"}, {"measurement": "inhibition", "setting": "[24]", "value": 100, "unit": "%"}, {"measurement": "Inhibition", "setting": "[25]", "value": 94, "unit": "%"}, {"measurement": "ID50", "setting": "[26]", "value": 370, "unit": "µg/mL"}, {"measurement": "Cell viability", "setting": "[27]", "value": 1}, {"measurement": "Inhibition", "setting": "[28]", "value": 1, "unit": "%"}, {"measurement": "Cell viability", "setting": "[29]", "value": 0}, {"measurement": "EC50", "setting": "[9]", "value": 42, "unit": "µg/mL"}, {"measurement": "Inhibition", "setting": "[30]", "value": 9, "unit": "%"}, {"measurement": "Inhibition", "setting": "[31]", "value": 0, "unit": "%"}, {"measurement": "EC50", "setting": "[12]", "value": 43, "unit": "µg/mL"}, {"measurement": "Inhibition", "setting": "[32]", "value": 100, "unit": "%"}, {"measurement": "inhibition", "setting": "[33]", "value": 0, "unit": "%"}, {"measurement": "inhibition", "setting": "[34]", "value": 0, "unit": "%"}, {"measurement": "Cell viability", "setting": "[35]", "value": 0}, {"measurement": "CC50", "setting": "[17]", "value": "> 100", "unit": "µg/mL"}]}]}
